From PubChem BioAssay
KCNK3 inh = human KCNK3 channel inhibitors, primary screen, CHO cells, FluxOR thallium flux, B-score; actives 0.84% (n = 340,000); AID 602410, 2012; B-score at 10 µM; FluxOR fluorescence; active compounds read low; Potassium channel subfamily K member 3 (Homo sapiens), O14649;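 active means B-score under library mean minus 4 SD, starting fluorescence ratio at most library mean plus 5 SD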;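 further: more negative B-score means stronger inhibition of thallium flux through KCNK3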
hERG rescue = hERG rescue from dofetilide block, primary screen, cell-based, CHO-hERG, FluxOR thallium flux, dofetilide IC70; Voltage-gated inwardly rectifying potassium channel KCNH2 (Homo sapiens), Q12809; dofetilide IC70 present; activation (rescue from dofetilide block), less the hit threshold, % at 10 µM; actives 0.51% (n = 310,000);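 active means activation above the mean of controls blocked by dofetilide plus 5 SD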;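 further: thallium influx through hERG after potassium depolarization seen as dye fluorescence rise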
KCNQ1 act = potentiators or activators of KCNQ1 channel, primary screen, cell-based, thallium flux, high-throughput; CHO-K1 KCNQ1, thallium flux FluxOR fluorescence; active compounds read high; actives 0.35% (n = 310,000); AID 2648, 2010; B-score at 10 µM;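 active means fluorescence ratio B-score, a plate-corrected score, at least three library SD, with initial intensity B-score within 5 SD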
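Doses: Single concentration per compound, DMSO matched to controls | Test system: KCNQ1-transfected CHO-K1 cells | Timing: 90 min dye loading and 20 min compound exposure, both at room temperature | Measured by: Kinetic FluxOR thallium fluorescence, 10-s 1-Hz baseline, 110-s post-stimulus read | Medium: Assay buffer with matched DMSO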
KCNK9 block = KCNK9 potassium channel inhibitors, primary screen, HEK293 cells, thallium flux; actives 1.2% (n = 310,000); Potassium channel subfamily K member 9 (Homo sapiens), Q9NPC2; FluxOR thallium flux fluorescence; active compounds read low; B-score at 10 µM;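 active means ratio B-score over 3 SD below the library mean, with starting fluorescence within 5 SD of its mean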;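 further: negative B-score means less thallium flux so channel inhibition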
Target sequence (Q9NPC2 whole entry, looked up): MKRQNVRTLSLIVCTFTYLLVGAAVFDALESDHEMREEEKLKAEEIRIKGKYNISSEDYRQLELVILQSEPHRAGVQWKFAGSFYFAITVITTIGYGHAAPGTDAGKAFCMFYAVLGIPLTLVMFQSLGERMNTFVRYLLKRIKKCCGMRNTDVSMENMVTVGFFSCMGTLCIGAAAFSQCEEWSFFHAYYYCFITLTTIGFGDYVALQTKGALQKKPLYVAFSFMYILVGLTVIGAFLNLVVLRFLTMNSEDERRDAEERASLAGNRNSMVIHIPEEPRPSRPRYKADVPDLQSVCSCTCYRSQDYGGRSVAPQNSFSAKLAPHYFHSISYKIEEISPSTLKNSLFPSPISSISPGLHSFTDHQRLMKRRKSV
KCNQ1 inh = inhibitors of human KCNQ1 channel, primary screen, cell-based, thallium flux, high-throughput | CHO-K1 KCNQ1, FluxOR thallium flux fluorescence; active compounds read high | actives 1.3% (n = 310,000) | B-score at 10 µM | AID 2642, 2010;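 active means compounds whose thallium flux B-score, printed positive for inhibition, exceeds three library SD while starting fluorescence stays within three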;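 further: channel opened by potassium depolarization with thallium stimulus after 20 min compound exposure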
KCNK9 inh conf = KCNK9 potassium channel inhibitors, confirmation, HEK293 cells, thallium flux, duplicate. actives 43% (n = 4,900). FluxOR thallium flux fluorescence. inhibition, % at 10 µM. shares compounds with KCNK9 block;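 active means thallium signal inhibited by more than 5 SD of the compound-free buffer control wells, on both duplicate plates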
Kir2-1 spec = mouse Kir2.1 channel inhibition, confirmation, selectivity assay for KCNK9 modulator project, cell-based, HEK293, thallium flux | shares compounds with KCNK9 block | Kir2.1 cells, FluxOR thallium flux fluorescence | inhibition, % at 10 µM | actives 4% (n = 4,900);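 active means thallium signal drop more than 5 SD beyond the mean of the no-compound control wells, seen in both duplicate plates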;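 further: signal is fluorescence rise after thallium addition divided by baseline fluorescence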
HEK293 Tl ctr = thallium flux in non-induced HEK293 cells, confirmation, counter-screen for KCNK9 inhibitor project, cell-based, second counter screen, non-induced KCNK9-HEK293; AID 492997, 2010; inhibition, % at 10 µM; actives 40% (n = 4,900); FluxOR thallium flux; shares compounds with KCNK9 block;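 active means thallium signal drop beyond 5 SD of the untreated control mean, on both duplicate plates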
KCNK3 inh conf = retest of human KCNK3 channel inhibitors, confirmation, CHO cells, FluxOR thallium flux, triplicate. ratio percent of control, % at 10 µM. FluxOR fluorescence; 0% buffer, 100% carvedilol maximal block. actives 99% (n = 2,400). shares compounds with KCNK3 inh;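 active means ratio percent of control, averaged over triplicates, above buffer control mean plus 5 SD, cut at about 64% in these data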;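 further: ratio is the fluorescence rise from min to max over baseline after thallium stimulus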
KCNK3 noninduced = thallium flux inhibition in non-induced cells, primary screen, counter-screen for KCNK3 inhibitor project, cell-based, non-induced KCNK3 line, FluxOR thallium, triplicate; shares compounds with KCNK3 inh; non-induced KCNK3 parental cells; active compounds read low; thallium flux ratio (lower = more inhibition) at 10 µM; actives 40% (n = 2,400); AID 651747, 2012;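 active means thallium flux ratio, averaged over three wells, more than 5 SD below the buffer control mean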;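 further: host cells are CHO cells without KCNK3 induction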
Large screens that a line does not name were inactive (follow-up assays come after a bar, where shown). Most compounds without a hit are left out; they make up all but 3.1% or so of the library.

CCN(CC)C(=O)Oc1ccc2oc(=O)cc(-c3cc4cccc(OC)c4o3)c2c1	KCNK3 inh -9.96, KCNK9 block -18.2 | KCNK9 inh conf 80.0% | Kir2-1 spec inactive | HEK293 Tl ctr 34.0% | KCNK3 inh conf 104.3 | KCNK3 noninduced inactive
CCOc1ccccc1Nc1nc(-c2cccnc2)cs1	none
COc1ccc(CNn2c(-c3cccs3)nc3ccccc3c2=O)cc1OC	KCNK3 inh -9.3 | KCNK3 inh conf 91 | KCNK3 noninduced inactive
N#CCSc1nc2c(c(C3CC=CCC3)c1C#N)CCC2 (stereo unspecified)	KCNK9 block -8.4 | KCNK9 inh conf 34% | Kir2-1 spec inactive | HEK293 Tl ctr 42% | KCNK3 inh conf 107 | KCNK3 noninduced inactive
Cn1c2c(sc1=O)CCC2	none (no result: hERG rescue, KCNQ1 act, KCNK9 block, KCNQ1 inh)
Cc1ccc(Cl)cc1NC(=S)N(Cc1ccco1)C(C)c1cccs1 (stereo unspecified)	KCNK3 inh -11, KCNK9 block -9.6 | KCNK9 inh conf 47% | Kir2-1 spec inactive | HEK293 Tl ctr 37% | KCNK3 inh conf 124 | KCNK3 noninduced 0.15
Cc1ccc(-n2nc(C(=O)c3ccccc3)n3c(=O)c(Cc4ccccc4)nnc23)cc1	none
O=C(N/N=C/c1ccccc1)c1sccc1OCc1ccc(F)cc1	KCNK3 inh -9.5, KCNK9 block -15 | KCNK9 inh conf 65% | Kir2-1 spec inactive | HEK293 Tl ctr 41% | KCNK3 inh conf 109 | KCNK3 noninduced inactive
COc1cccc(NC(=O)CN2C(=O)COc3ccc(Cl)cc32)c1	KCNK3 inh -9.8 | KCNK3 inh conf 101 | KCNK3 noninduced inactive
Cc1ccc(Cc2nnc3n(-c4cccc(C)c4)nc(C(=O)c4ccccc4)n3c2=O)cc1	none | KCNK9 inh conf inactive | Kir2-1 spec inactive | HEK293 Tl ctr inactive
N/C(=N\OC(=O)c1cccc(Cn2cc(C(F)(F)F)ccc2=O)c1)c1ccccc1	none
CCC(=O)N(CCC(c1ccco1)c1ccccc1OC)Cc1cccs1 (stereo unspecified)	KCNK3 inh -8.9, KCNK9 block -12 | KCNK9 inh conf 56% | Kir2-1 spec inactive | HEK293 Tl ctr 34% | KCNK3 inh conf 130 | KCNK3 noninduced 0.13
Cn1c(SCc2ccccc2Br)nc2ccccc2c1=O	KCNK3 inh -9 | KCNK3 inh conf 134 | KCNK3 noninduced inactive
CCc1ccc(/C=c2\s/c(=C\C(=O)C(C)(C)C)[nH]c2=O)cc1	none
CCSC(=O)N1c2ccc(OC)cc2C=CC1C#N (stereo unspecified)	none (no result: hERG rescue, KCNQ1 act, KCNK9 block, KCNQ1 inh)
O=C(O)c1cccc(S(=O)(=O)Nc2cc(Cl)ccc2Cl)c1	none
O=C(NNC(=O)c1ccccc1O)c1ccc(Cl)c(S(=O)(=O)N2CCc3ccccc32)c1	KCNK3 inh -14, KCNK9 block -9.7, KCNQ1 inh 14 | KCNK9 inh conf 32% | Kir2-1 spec inactive | HEK293 Tl ctr inactive | KCNK3 inh conf 116 | KCNK3 noninduced 0.14
COc1ccccc1C1CCN(Cc2ccc(Cl)c(Cl)c2)CC1	none | KCNK9 inh conf inactive | Kir2-1 spec inactive | HEK293 Tl ctr inactive
CC(C1CC1)N(Cc1ccccc1)C(=S)Nc1cccc(C(F)(F)F)c1 (stereo unspecified)	KCNK3 inh -9.15, KCNK9 block -13 | KCNK9 inh conf 56.5% | Kir2-1 spec inactive | HEK293 Tl ctr 39.0% | KCNK3 inh conf 124.7 | KCNK3 noninduced inactive
O=C(c1ccc(N2CCN(C(=O)c3ccc(F)cc3F)CC2)cc1)c1cccc(F)c1	none
CC(=O)c1cccc(CN2CCC(C(=O)Nc3ccc(-c4cccc(C)c4)cc3)CC2)c1	none
Cc1ccc(S(=O)(=O)NCCNc2ccc(Br)c(C)c2)cc1	none (no result: hERG rescue, KCNQ1 act, KCNK9 block, KCNQ1 inh)
CCn1nc(C(=O)Nc2cccc3ccccc23)c(Cl)c1Cl	KCNK9 block -10 | KCNK9 inh conf 49% | Kir2-1 spec inactive | HEK293 Tl ctr 36% | KCNK3 inh conf 126 | KCNK3 noninduced 0.16
COc1cc(O)cc2c1[C@@H]1Oc3c(ccc(O)c3CC=C(C)C)[C@@H]1CO2	KCNK9 block -11.6 | KCNK9 inh conf 54.0% | Kir2-1 spec inactive | HEK293 Tl ctr inactive | KCNK3 inh conf 136.7 | KCNK3 noninduced 0.124
CCc1cccc(CC)c1NC(=O)c1cccc(NC(=O)c2ccccc2)c1	KCNK9 block -8.6 | KCNK9 inh conf 64.5% | Kir2-1 spec inactive | HEK293 Tl ctr inactive | KCNK3 inh conf 81.3 | KCNK3 noninduced inactive
COC(=O)C1=C(C)NC(C)=C(C(=O)OC)C1c1ccc(-c2cc(Cl)ccc2Cl)o1	KCNK3 inh -9.7, KCNK9 block -9.5 | KCNK9 inh conf 38% | Kir2-1 spec inactive | HEK293 Tl ctr 40% | KCNK3 inh conf 127 | KCNK3 noninduced inactive
CCN(CC)S(=O)(=O)c1cc(OC)c(Cl)cc1OC	none
O=C(NCc1cn(-c2ccccc2)nc1-c1ccc(F)cc1)c1cccc([N+](=O)[O-])c1	KCNK3 inh -8.8, KCNK9 block -16.7 | KCNK9 inh conf 77.5% | Kir2-1 spec inactive | HEK293 Tl ctr 31.0% | KCNK3 inh conf 104.0 | KCNK3 noninduced 0.14
COc1ccccc1NS(=O)(=O)c1ccc(O)c(C(=O)OCc2cccc([N+](=O)[O-])c2)c1	KCNK3 inh -8.83, KCNK9 block -9.18 | KCNK9 inh conf inactive | Kir2-1 spec inactive | HEK293 Tl ctr 28.5% | KCNK3 inh conf 99.0 | KCNK3 noninduced inactive
